Experimental data from ChEMBL document CHEMBL2086249, “Use of small-molecule crystal structures to address solubility in a novel series of G protein coupled receptor 119 agonists: optimization of a lead and in vivo evaluation” (J Med Chem, 2012).

Legend:
[1] = physchem; conditions: pH 7.4
[2] = Intrinsic clearance in human liver microsomes; type: ADME, Microsome; conditions: read-out: CLH
[3] = Apparent permeability across apical to basolateral side of human Caco2 cells at 10 uM; type: ADME, cell-based; conditions: Caco-2
[4] = Hydrolytic stability of the compound at pH 1 to 10; type: physicochemical; conditions: buffer
[5] = Plasma clearance in C57BL6 mouse at 2 mg/kg, iv and 5 mg/kg, po; type: ADME, organism-based
Procedure, shortened: (§1)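 IV dose 2 mg/kg in 5% DMSO/95% (hydroxypropyl)-β-cyclodextrin; oral dose given as suspension in aqueous 0.1% pluronic F127, 5 mg/kg for mouse and rat, 13 mg/kg for dog. Dose volumes 5 mL/kg (mouse, rat) and 2 mL/kg (dog). Animals were C57BL6 mice, Han Wistar rats and beagle dogs.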

[6] = Plasma clearance in Han Wistar rat at 2 mg/kg, iv and 5 mg/kg, po; type: ADME, organism-based
Procedure, shortened: as §1

[7] = Plasma clearance in Beagle dog at 2 mg/kg, iv and […] mg/kg, po; type: ADME, organism-based, Canis lupus familiaris
[8] = Volume of distribution at steady state in C57BL6 mouse at 2 mg/kg, iv and 5 mg/kg, po; type: ADME, organism-based; conditions: in vivo, read-out: Vdss
Procedure, shortened: as §1

[9] = Volume of distribution at steady state in Beagle dog at 2 mg/kg, iv and 13 mg/kg, po; type: ADME, organism-based, Canis lupus familiaris; conditions: in vivo, read-out: Vdss
Procedure, shortened: as §1

[10] = Volume of distribution at steady state in Han Wistar rat at 2 mg/kg, iv and 5 mg/kg, po; type: ADME, organism-based; conditions: in vivo, read-out: Vdss
Procedure, shortened: as §1

[11] = Half life in C57BL6 mouse at 5 mg/kg, po; type: ADME, organism-based; design: dose 5 mg/kg, route oral; conditions: in vivo
Procedure, shortened: (§2)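 Single-dose PK in C57BL6 mice, Han Wistar rats and beagle dogs. Intravenous 2 mg/kg in 5% DMSO/95% (hydroxypropyl)-β-cyclodextrin. Oral dosing as a suspension in aqueous 0.1% (w/v) pluronic F127, at 5 mg/kg for mouse and rat and 13 mg/kg for dog. Dose volume 5 mL/kg for rodents and 2 mL/kg for dog.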

[12] = Half life in Han Wistar rat at 5 mg/kg, po; type: ADME, organism-based; design: dose 5 mg/kg, route oral; conditions: in vivo
Procedure, shortened: as §2

[13] = Half life in Beagle dog at 13 mg/kg, po; type: ADME, organism-based, Canis lupus familiaris; design: dose 13 mg/kg, route oral; conditions: in vivo
Procedure, shortened: as §2

[14] = Half life in C57BL6 mouse at 2 mg/kg, iv; type: ADME, organism-based; design: dose 2 mg/kg, route intravenous; conditions: in vivo
Procedure, shortened: as §2

[15] = Half life in Han Wistar rat at 2 mg/kg, iv; type: ADME, organism-based; design: dose 2 mg/kg, route intravenous; conditions: in vivo
Procedure, shortened: as §2

[16] = Half life in Beagle dog at 2 mg/kg, iv; type: ADME, organism-based, Canis lupus familiaris; design: dose 2 mg/kg, route intravenous; conditions: in vivo
Procedure, shortened: as §2

[17] = Oral bioavailability in C57BL6 mouse at 5 mg/kg; type: ADME, organism-based; conditions: in vivo
Procedure, shortened: as §1

[18] = Oral bioavailability in Han Wistar rat at 5 mg/kg; type: ADME, organism-based; conditions: in vivo
Procedure, shortened: as §1

[19] = Oral bioavailability in Beagle dog at 13 mg/kg; type: ADME, organism-based, Canis lupus familiaris; conditions: in vivo
Procedure, shortened: as §2

[20] = Intrinsic clearance in mouse hepatocytes assessed per million cells; type: ADME, cell-based, Hepatocyte; conditions: read-out: CLH
[21] = Intrinsic clearance in rat hepatocytes assessed per million cells; type: ADME, cell-based, Hepatocyte; conditions: read-out: CLH
[22] = Intrinsic clearance in dog hepatocytes assessed per million cells; type: ADME, cell-based, Canis lupus familiaris, Hepatocyte; conditions: read-out: CLH
[23] = Drug excretion in bile-duct cannulated Han Wistar rat bile; type: ADME; conditions: in vivo
[24] = Drug excretion in bile-duct cannulated Han Wistar rat urine; type: ADME; conditions: in vivo
[25] = Cmax in C57BL6 mouse at 5 mg/kg; type: ADME, organism-based; design: dose 5 mg/kg; conditions: in vivo
[26] = Cmax in C57BL6 mouse at 30 mg/kg; type: ADME, organism-based; design: dose 30 mg/kg; conditions: in vivo
[27] = Cmax in C57BL6 mouse at 100 mg/kg; type: ADME, organism-based; design: dose 100 mg/kg; conditions: in vivo
[28] = Cmax in Han Wistar rat at 5 mg/kg; type: ADME, organism-based; design: dose 5 mg/kg; conditions: in vivo
[29] = Cmax in Han Wistar rat at 100 mg/kg; type: ADME, organism-based; design: dose 100 mg/kg; conditions: in vivo
[30] = Cmax in Beagle dog at 1 mg/kg; type: ADME, organism-based, Canis lupus familiaris; design: dose 1 mg/kg; conditions: in vivo
[31] = Cmax in Beagle dog at 5 mg/kg; type: ADME, organism-based, Canis lupus familiaris; design: dose 5 mg/kg; conditions: in vivo
[32] = Cmax in Beagle dog at 10 mg/kg; type: ADME, organism-based, Canis lupus familiaris; design: dose 10 mg/kg; conditions: in vivo
[33] = Cmax in Beagle dog at 50 mg/kg; type: ADME, organism-based, Canis lupus familiaris; design: dose 50 mg/kg; conditions: in vivo
[34] = AUC (0 to 12 hrs) in C57BL6 mouse at 5 mg/kg; type: ADME, organism-based; design: time < 12 hr, dose 5 mg/kg; conditions: plasma
[35] = AUC (0 to 6 hrs) in C57BL6 mouse at 30 mg/kg; type: ADME, organism-based; design: time < 6 hr, dose 30 mg/kg; conditions: plasma
[36] = AUC (0 to 12 hrs) in C57BL6 mouse at 100 mg/kg; type: ADME, organism-based; design: time < 12 hr, dose 100 mg/kg; conditions: plasma
[37] = AUC (0 to 24 hrs) in Han Wistar rat at 5 mg/kg; type: ADME, organism-based; design: time < 24 hr, dose 5 mg/kg; conditions: plasma
[38] = AUC (0 to 24 hrs) in Han Wistar rat at 100 mg/kg; type: ADME, organism-based; design: time < 24 hr, dose 100 mg/kg; conditions: plasma
[39] = AUC (0 to 24 hrs) in Beagle dog at 1 mg/kg; type: ADME, organism-based, Canis lupus familiaris; design: time < 24 hr, dose 1 mg/kg; conditions: plasma
[40] = AUC (0 to 24 hrs) in Beagle dog at 5 mg/kg; type: ADME, organism-based, Canis lupus familiaris; design: time < 24 hr, dose 5 mg/kg; conditions: plasma
[41] = AUC (0 to 24 hrs) in Beagle dog at 10 mg/kg; type: ADME, organism-based, Canis lupus familiaris; design: time < 24 hr, dose 10 mg/kg; conditions: plasma
[42] = AUC (0 to 24 hrs) in Beagle dog at 50 mg/kg; type: ADME, organism-based, Canis lupus familiaris; design: time < 24 hr, dose 50 mg/kg; conditions: plasma

SMILES: CC(C)(C)OC(=O)N1C[C@@H]2C[C@H]1CN2c1ncc(OCc2ccc(S(C)(=O)=O)cc2)cn1
- logD ([1]; octanol/phosphate buffer): 2.8

SMILES: Cc1cnccc1COc1cnc(N2CCN(C(=O)OC(C)(C)C)C[C@H]2C)nc1
- logD ([1]; octanol/phosphate buffer): 3.8

SMILES: CC(C)(C)OC(=O)N1CCN(c2ccc(OCc3ccc(S(C)(=O)=O)cc3)cc2)CC1
- logD ([1]; octanol/water): 3.9

SMILES: Cc1cc(COc2cnc(N3CCN(C(=O)OC(C)(C)C)CC3)nc2)ccn1
- logD ([1]; octanol/phosphate buffer): 3.7

SMILES: CC(C)(C)OC(=O)N1CCN(c2ncc(OCc3ccncc3F)cn2)CC1
- logD ([1]; octanol/phosphate buffer): 3.6

SMILES: CC(C)(C)OC(=O)N1CCN(c2ncc(OCc3ccc(S(C)(=O)=O)cc3)nn2)CC1
- logD ([1]; octanol/phosphate buffer): 2.9

SMILES: CC(C)(C)OC(=O)N1CCN(c2ncc(OCc3ccncc3)cn2)CC1
- logD ([1]; octanol/phosphate buffer): 3.4

SMILES: CC(C)(C)OC(=O)N1CCN(c2ncc(-c3ccc(OCC#N)cc3)cn2)CC1
- microsomal CLint [2]: 259 µL/min/mg
- logD ([1]; octanol/phosphate buffer): 4.2

SMILES: C[C@@H]1CN(c2ncc(OCc3ccc(S(C)(=O)=O)cc3)cn2)[C@@H](C)CN1C(=O)OC(C)(C)C
- logD ([1]; octanol/phosphate buffer): > 3.7

SMILES: C[C@@H]1CN(C(=O)OC(C)(C)C)CCN1c1ncc(OCC2CCN(S(C)(=O)=O)CC2)cn1
- logD ([1]; octanol/phosphate buffer): 3.5

SMILES: Cc1cnccc1COc1cnc(N2CCN(C(=O)OC(C)(C)C)CC2)nc1
- logD ([1]; octanol/water): 3.8

SMILES: CC(C)(C)OC(=O)N1CCC(c2ncc(OCc3ccc(S(C)(=O)=O)cc3)cn2)CC1
- logD ([1]; octanol/water): 2.8

SMILES: CC(C)(C)OC(=O)N1CCN(c2ccc(OCc3ccc(S(C)(=O)=O)cc3)nn2)CC1
- logD ([1]; octanol/phosphate buffer): 2.8

SMILES: C[C@@H]1CN(C(=O)OC(C)(C)C)C[C@H](C)N1c1ncc(OCc2ccc(S(C)(=O)=O)cc2)cn1
- logD ([1]; octanol/phosphate buffer): > 3.6

SMILES: CC(C)c1nc(N2CCN(c3ncc(OCc4ccncc4C#N)cn3)[C@H](C)C2)no1
- Papp A→B at 10 µM [3]: 85 ×10⁻⁶ cm/s
- Stability [4]: Stable
- clearance [5]: 49 mL/min/kg
- clearance [6]: 28 mL/min/kg
- clearance [7]: 3.6 mL/min/kg
- Vd [8]: 2.4 L/kg
- Vd [9]: 4.1 L/kg
- Vd [10]: 5.1 L/kg
- half-life [11]: 1 h
- half-life [12]: 6 h
- half-life [13]: 5 h
- half-life [14]: 1 h
- half-life [15]: 3 h
- half-life [16]: 11 h
- bioavailability [17]: 22%
- bioavailability [18]: 29%
- bioavailability [19]: 24%
- hepatocyte CLint [20]: 67 µL/min/1e6 cells
- hepatocyte CLint [21]: 29 µL/min/1e6 cells
- hepatocyte CLint [22]: 5.6 µL/min/1e6 cells
- Drug excretion [23]: Active
- Drug excretion [24]: Active
- Cmax [25]: 400 nM
- Cmax [26]: 3500 nM
- Cmax [27]: 14000 nM
- Cmax [28]: 700 nM
- Cmax [29]: 6300 nM
- Cmax [30]: 600 nM
- Cmax [31]: 2500 nM
- Cmax [32]: 1300 nM
- Cmax [33]: 10000 nM
- AUC(0-t) at 12 h [34]: 0.7 µM·h
- AUC(0-t) at 6 h [35]: 6.4 µM·h
- AUC(0-t) at 12 h [36]: 42 µM·h
- AUC(0-t) at 24 h [37]: 2.7 µM·h
- AUC(0-t) at 24 h [38]: 97 µM·h
- AUC(0-t) at 24 h [39]: 4 µM·h
- AUC(0-t) at 24 h [40]: 14 µM·h
- AUC(0-t) at 24 h [41]: 11 µM·h
- AUC(0-t) at 24 h [42]: 119 µM·h
- logD ([1]; octanol/phosphate buffer): 3.3

SMILES: CC(C)(C)OC(=O)N1C[C@@H]2CC[C@H]1CN2c1ncc(OCc2ccc(S(C)(=O)=O)cc2)cn1
- logD ([1]; octanol/phosphate buffer): 3.4

SMILES: C[C@@H]1CN(c2noc(C(F)(F)F)n2)CCN1c1ncc(OCc2ccncc2C#N)cn1
- logD ([1]; octanol/phosphate buffer): 4

SMILES: C[C@@H]1CN(C(=O)OC(C)(C)C)CCN1c1ncc(OCc2ccc(S(C)(=O)=O)cc2)cn1
- logD ([1]; octanol/phosphate buffer): 3.5

SMILES: C[C@H]1CN(C(=O)OC(C)(C)C)CCN1c1ncc(OCc2ccc(S(C)(=O)=O)cc2)cn1
- logD ([1]; octanol/phosphate buffer): 3.5
